Series [1] is described as follows: Oral bioavailability in rat at 3 mg/kg administered as cassette dose measured by UPLC-MS/MS. Format: ADME, organism-based. The following applies: in vivo. An outline of the steps:
(§1)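 Ester prodrugs are given to rats by oral gavage, some as a cassette with another ester. F is the percent absolute oral bioavailability of the parent, corrected for the MW difference between prodrug and parent.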

Series [2] relates to Escherichia coli. The series can be described thus: Antibacterial activity against Escherichia coli 664507 expressing OXA-48 assessed as concentration required to restore ceftibuten activity incubated for 16 to 20 hrs in presence of 1 ug/ml ceftibuten by broth microdilution method. The class given is functional. The following applies: time 16-20 hrs. An outline of the steps:
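Tested against a 25-strain challenge panel of clinical E. coli and K. pneumoniae isolates carrying ESBL (n = 5), KPC (n = 11), class C (n = 4) or OXA-48 (n = 5) β-lactamases. Ceftibuten was held at 1 μg/mL while the BLI concentration varied. The read-out was the BLI concentration that rescued ceftibuten activity.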
In general terms: Broth dilution looks for growth in wells or tubes with falling amounts of substance.

Series [3] in a line: Inhibition of bacterial beta-lactamase KPC-2 using imipenem as substrate preincubated for 15 mins followed by substrate addition and measured after 10 mins by spectrophotometric analysis. Also on record: species or system Bacteria. An outline of the steps: (§2)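 IC50 is the mean of duplicate runs on separate days. A run was repeated automatically if it differed by more than 20% from the previous result.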

Series [4] can be described thus: Inhibition of bacterial beta-lactamase AmpC using nitrocefin as substrate preincubated for 15 mins followed by substrate addition and measured after 10 mins by spectrophotometric analysis. Also on record: species or system Bacteria. An outline of the steps:
as §2

Series [5] is described as follows: Inhibition of bacterial beta-lactamase OXA-48 using nitrocefin as substrate preincubated for 15 mins followed by substrate addition and measured after 10 mins by spectrophotometric analysis. Also noted: species or system Bacteria. An outline of the steps:
as §2

The subject of series [6] is Klebsiella pneumoniae. As to the kind of experiment: Antibacterial activity against Klebsiella pneumoniae 196477 expressing AmpC/CMY-2/TEM-1/CTX-M-15 assessed as concentration required to restore ceftibuten activity incubated for 16 to 20 hrs in presence of 1 ug/ml ceftibuten by broth microdilution method. Format: functional. The settings on record: time 16-20 hrs.
In series [7] the test system is Klebsiella pneumoniae. As to the kind of experiment: Antibacterial activity against Klebsiella pneumoniae expressing SHV-12/TEM-1 assessed as concentration required to restore ceftibuten activity incubated for 16 to 20 hrs in presence of 1 ug/ml ceftibuten by broth microdilution method. The class given is functional. The settings on record: time 16-20 hrs.
Series [8] concerns Escherichia coli. As to the kind of experiment: Antibacterial activity against Escherichia coli expressing CTX-M-15/TEM-1 assessed as concentration required to restore ceftibuten activity incubated for 16 to 20 hrs in presence of 1 ug/ml ceftibuten by broth microdilution method. Format: functional. The settings on record: time 16-20 hrs.
Series [9] is described as follows: Inhibition of bacterial beta-lactamase SHV-5 using cefotaxime as substrate preincubated for 15 mins followed by substrate addition and measured after 10 mins by spectrophotometric analysis. Also noted: species or system Bacteria. Summed up:
as §2

The subject of series [10] is Klebsiella pneumoniae. The series can be described thus: Antibacterial activity against Klebsiella pneumoniae expressing OXA-48 assessed as concentration required to restore ceftibuten activity incubated for 16 to 20 hrs in presence of 1 ug/ml ceftibuten by broth microdilution method. Format: functional. The settings on record: time 16-20 hrs.
Series [11] concerns Escherichia coli. As to the kind of experiment: Antibacterial activity against Escherichia coli 786978 expressing KPC assessed as concentration required to restore ceftibuten activity incubated for 16 to 20 hrs in presence of 1 ug/ml ceftibuten by broth microdilution method. The class given is functional. The following applies: time 16-20 hrs.
In series [12] the test system is Klebsiella pneumoniae. As to the kind of experiment: Antibacterial activity against Klebsiella pneumoniae 156309 expressing SHV-11/TEM-1/KPC-2 assessed as concentration required to restore ceftibuten activity incubated for 16 to 20 hrs in presence of 1 ug/ml ceftibuten by broth microdilution method. The class given is functional. The following applies: time 16-20 hrs.

For series [13], the system named is Escherichia coli. As to the kind of experiment: Antibacterial activity against Escherichia coli J53 expressing SHV-5/TEM-1/AmpC assessed as concentration required to restore ceftibuten activity incubated for 16 to 20 hrs in presence of 1 ug/ml ceftibuten by broth microdilution method. Format: functional. The settings on record: time 16-20 hrs.
Series [14] is described as follows: Oral bioavailability in rat at 10 mg/kg administered as cassette dose measured by UPLC-MS/MS. The class given is ADME, organism-based. The settings on record: in vivo. An outline of the steps: as §1
[15] abbreviates: 10 mg/kg, in the assay text read “measured” for “administered as cassette dose measured”.

Experimental findings from ChEMBL document CHEMBL5034013, “Discovery of VNRX-7145 (VNRX-5236 Etzadroxil): An Orally Bioavailable β-Lactamase Inhibitor for Enterobacterales Expressing Ambler Class A, C, and D Enzymes” (J Med Chem, 2021) are described below.

With `CC(C)(C)C(=O)OCOC(=O)c1cccc2c1OB(O)[C@@H](NC(=O)CCNS(C)(=O)=O)C2`, the bioavailability (in general, dose-corrected exposure relative to a reference, in per cent) in series [1] was less than 5%.

As for `C#CCCC(=O)N[C@H]1Cc2cccc(C(=O)O)c2OB1O`, the Activity in [2] was found to be 0.5 µg/mL; in [6] it was 0.06 µg/mL; in series [7] it was 0.06 µg/mL; in [8], 0.25 µg/mL; in series [10] it was 4 µg/mL; in series [11], 1 µg/mL. In addition, the Activity in series [12] is 2 µg/mL; in [13] it was 1 µg/mL. The IC50 (as a rule, the concentration needed to halve the response being measured) in series [3] was 31 nM; in series [4], 6 nM; in series [5] it was 627 nM; in series [9], 17 nM.

In the case of `CC(F)(F)CCC(=O)N[C@H]1Cc2cccc(C(=O)O)c2OB1O`, the Activity was 0.25 µg/mL in [2]; 0.12 µg/mL in series [6]; 0.03 µg/mL in series [7]; 0.5 µg/mL in [8]; 4 µg/mL in series [10]; 1 µg/mL in series [11]. Also, the Activity amounted to 4 µg/mL in series [12] and 0.03 µg/mL in series [13]. The half-maximal inhibitory concentration (IC50) in series [3] was determined as 41 nM; in [4], 7 nM; in [5] it was 2390 nM.

Turning to `CCC(=O)N[C@H]1Cc2cccc(C(=O)OCOC(=O)OC(CC)CC)c2OB1O`, in [14], the bioavailability is 33%.

Turning to `O=C(CCC(F)(F)F)N[C@H]1Cc2cccc(C(=O)O)c2OB1O`, the Activity in [2] came out at 0.25 µg/mL; in [6] it was 0.5 µg/mL; in series [7] it was 0.06 µg/mL; in series [8] it was 1 µg/mL; in [10], 8 µg/mL; in [11], 1 µg/mL. For the same compound, the results for the Activity in series [12] and in [13] were 2 µg/mL and 0.03 µg/mL, respectively. Also, the half-maximal inhibitory concentration (IC50) came out at 43 nM in series [3], 9 nM in [4], 1620 nM in [5] and 8 nM in [9].

Compound `CCC(=O)N[C@H]1Cc2cccc(C(=O)OCOC(C)=O)c2OB1O` gave a bioavailability in series [14] of 10%.

For `CCOC(=O)c1cccc2c1OB(O)[C@@H](NC(=O)CCC(N)=O)C2`, the bioavailability in series [1] was less than 5%.

As for `CC(C)(C)C(=O)OCOC(=O)c1cccc2c1OB(O)[C@@H](NC(=O)CCC(N)=O)C2`, the bioavailability in series [1] was less than 5%.

`CC(C)(C)C(=O)OCOC(=O)c1cccc2c1OB(O)[C@@H](NC(=O)CCC#N)C2`: the bioavailability in series [14] (setting [15]) came to 20%.

Consider `CC(=O)CCC(=O)N[C@H]1Cc2cccc(C(=O)OCOC(=O)C(C)(C)C)c2OB1O`, for which the bioavailability in series [14] (setting [15]) came to 95%.

In series [14], `CCC(=O)N[C@H]1Cc2cccc(C(=O)OCOC(=O)C(C)C)c2OB1O` returned a bioavailability of 38%.

In series [14], `CCC(=O)N[C@H]1Cc2cccc(C(=O)OCOC(=O)OC3CCCC3)c2OB1O` came in with a bioavailability of 24%.

With `NC(=O)CCC(=O)N[C@H]1Cc2cccc(C(=O)O)c2OB1O`, the Activity was found to be 0.06 µg/mL in series [2]; 0.016 µg/mL in [6]; 0.12 µg/mL in [7]; 0.12 µg/mL in series [8]; 0.5 µg/mL in series [10]; 1 µg/mL in series [11]. Moreover, the Activity in series [12] and in series [13] was 2 µg/mL throughout. In addition, the half-maximal inhibitory concentration (IC50) in [3] stood at 69 nM; in series [4] it was 6 nM; in series [5], 1790 nM; in [9] it was 514 nM.

Compound `CCOC(=O)c1cccc2c1OB(O)[C@@H](NC(=O)CC)C2` registered a bioavailability in series [1] of less than 5%.

`CCOC(=O)c1cccc2c1OB(O)[C@@H](NC(=O)CCNS(N)(=O)=O)C2` registered a bioavailability in series [1] of less than 5%.

With `N#CCCC(=O)N[C@H]1Cc2cccc(C(=O)O)c2OB1O`, the Activity in series [2] is 0.12 µg/mL; in series [6], 0.03 µg/mL; in [7] it was 0.06 µg/mL; in series [8], 0.12 µg/mL; in [10] it was 2 µg/mL; in [11] it was 0.5 µg/mL. Besides, the Activity came out at 2 µg/mL in [12] and 0.03 µg/mL in series [13]. Besides, the IC50 in [3] was 33 nM; in [4] it was 14 nM; in series [5], 687 nM; in [9], 12 nM.

With `CCOC(C)(C)C(=O)OCOC(=O)c1cccc2c1OB(O)[C@@H](NC(=O)CC)C2`, the bioavailability in [14] stood at 28%.

As to `CCCC(=O)N[C@H]1Cc2cccc(C(=O)O)c2OB1O`, the Activity in [2] was determined as 0.25 µg/mL; in series [6] it was 0.03 µg/mL; in series [7], 0.12 µg/mL; in series [8], 0.12 µg/mL; in series [10] it was 1 µg/mL; in series [11] it was 0.5 µg/mL. Also, the Activity in series [12] came to 1 µg/mL; in [13] it was 0.016 µg/mL. For the same compound, the IC50 in [3] worked out at 93 nM; in series [4], 9 nM; in series [5], 426 nM; in [9], 36 nM.

As to `NS(=O)(=O)CCC(=O)N[C@H]1Cc2cccc(C(=O)O)c2OB1O`, the Activity in [2] was 0.12 µg/mL; in series [6], 0.03 µg/mL; in series [7], 0.06 µg/mL; in series [8], 0.25 µg/mL; in series [10] it was 2 µg/mL; in series [11] it was 1 µg/mL. The results for the Activity in series [12] and in [13] were 2 µg/mL and 0.12 µg/mL, respectively. Further, the IC50 in series [3] was 35 nM; in series [4], 3 nM; in series [5], 8550 nM; in series [9], 8 nM.

Regarding `CCC(=O)N[C@H]1Cc2cccc(C(=O)OCOC(=O)C3CCCC3)c2OB1O`, the bioavailability in series [14] stood at 19%.

On to `CS(=O)(=O)NCCC(=O)N[C@H]1Cc2cccc(C(=O)O)c2OB1O`, for which the Activity in [2] was found to be 0.03 µg/mL; in series [6], 0.03 µg/mL; in series [7], 0.016 µg/mL; in series [8] it was 0.12 µg/mL; in series [10], 2 µg/mL; in series [11] it was 0.5 µg/mL. Besides, the Activity in [12] stood at 1 µg/mL; in [13], 0.016 µg/mL. Also, the IC50 in [3] was found to be 28 nM; in [4], 5 nM; in [5], 4670 nM; in series [9], 12 nM.

In the case of `CCCC(=O)N[C@H]1Cc2cccc(C(=O)OCOC(=O)C(C)(C)C)c2OB1O`, the F in series [1] (3 mg/kg) stood at 31%.

The compound `CCC(=O)N[C@H]1Cc2cccc(C(=O)OCOC(=O)OC(C)C)c2OB1O` yielded a bioavailability in [14] of 23%.
